Data set [1] relates to MS2 coat protein. Put plainly: apparent Kd, MS2 coat protein; higher = weaker binding; RNA-MaP array. Put shortly: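 Designed RNAs were transcribed in place on an Illumina sequencing chip from sequenced DNA templates. At room temperature and with or without input ligand, they were incubated with fluorescently labeled MS2 coat protein from 1.5 nM to 3 μM, for 0.8–1.5 h at the lowest and 10–20 min at the highest concentrations. Apparent Kd is the median of the binding-curve fits made per cluster, with designs measured on fewer than 10 clusters excluded.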

Data set [2] has as its system MS2 coat protein. Description: apparent Kd, MS2 coat protein; higher = weaker binding; RNA-MaP array; FMN 200 µM where present. An outline of the steps: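 The apparent Kd comes from binding curves fitted cluster by cluster, filtered, and summarised as a median. Those curves followed SNAP-549-labelled MS2 coat protein from 0.7 or 1.5 nM, doubling to 3 µM, on Illumina sequencing-chip clusters where stalled E. coli RNA polymerase had transcribed the designs, without and then with constant ligand. The buffer was 100 mM Tris-HCl pH 7.5, 80 mM KCl, 4 mM MgCl2, BSA, DTT, yeast tRNA and Tween-20, and green signal was normalised to red-channel RNA signal and control-cluster median Fmax.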

Where [3] appears, read: designed as: ON switch for flavin mononucleotide, no ligand.
The mark [4] stands for this setting: ligand present: flavin mononucleotide, designed as: ON switch for flavin mononucleotide.
[5] abbreviates: designed as: OFF switch for flavin mononucleotide, no ligand.
[6] abbreviates: ligand present: flavin mononucleotide, designed as: OFF switch for flavin mononucleotide.

The apparent Kd is the concentration giving half-maximal binding under the conditions of the assay. For “AUGCCACUUAAGAAGGCGGCGUGAUGCUUAGCGUUGAGACAUGAGGAUCACCCAUGUGACGUACCCGAGGAUAUUAAUGGAAUC”, the “apparent Kd” value in data set [1] (setting [3]) turned out to be 17 nM; in data set [1] (setting [4]), 11.7 nM.

On to “CAGUUACAUGAGGAUCACCCAUGUUUUUAACGCAGAGGAUAUCCGGUGGUUAAUGGCUCAGGAGAAGGCUGUGGUC”, for which the “apparent Kd” value was determined as 16.3 nM in data set [1] (setting [3]) and 9.37 nM in data set [1] (setting [4]).

In the case of “UUUUCUGAGGAGAAGGACGACCACAAACAUGAGGAUCACCCAUGUCUUACUAUCUGACCGCCAUCGUAGGAUAUCCCGAGGGAG”, the entries for the “apparent Kd” value in data set [1] (setting [3]) and in data set [1] (setting [4]) were 11.2 nM and 10.2 nM, respectively.

As for “ACCACAGAGUAGAAGGUCCGACACGGCUCGUCGGAAGGAUAUACAUAUUGUUAGAGAUGGGAACAUGAGGAUCACCCAUGUGUC”, the “apparent Kd” value in data set [1] (setting [3]) stood at 16.2 nM; in data set [1] (setting [4]), 9.9 nM.

As for “AAGGUGCACGCUCAGGAUAUAUUCCAGGUUACAUGAGGAUCACCCAUGUAGGGUUGAAGAAGGACAUAGAAGGGAGCCUACUUGGC”, the “apparent Kd” value in data set [1] (setting [3]) is 32.6 nM; in data set [1] (setting [4]) it was 21.6 nM.

In the case of “GUGUACUUUGAAGGAUAUAACGGCGGCAUUUUCUUAGAAGGUCAAGGGACAUGAGGAUCACCCAUGUUAACAUUGGUUCUAACA”, the “apparent Kd” value is 10.6 nM in data set [1] (setting [5]) and 17.5 nM in data set [1] (setting [6]).

Regarding “UGACUGUGUGAGAAGGUGUUCCGCGCCCGGCCACAAGGAUAUCACAACGCUGCCCUACAUGAGGAUCACCCAUGUGAUUGCUAC”, the “apparent Kd” value amounted to 29.5 nM in data set [1] (setting [3]) and 25.8 nM in data set [1] (setting [4]).

Consider “GGAUCACAUGAGGAUCACCCAUGUAAAGACGAUACAGGAUAUGACAGAACACGCAUCGUUUCAGAAGGGUAUAGUG”, for which the “apparent Kd” value in data set [1] (setting [3]) is 66.9 nM; in data set [1] (setting [4]), 47.6 nM.

As for “CCACGCUCAGUUAGGAUAUGAUCCAUUACCAGUGAUCAGAAGGAACAUGAGGAUCACCCAUGUACAGUACGAGA”, the “apparent Kd” value turned out to be 9.62 nM in data set [1] (setting [5]) and 14.2 nM in data set [1] (setting [6]).

Consider “AACAUGAGGAUCACCCAUGUUUCAGAUCCUCUCUGGUUCAAGUAGGAUAUGUGUGAUACGGAAGUACAGAAGGACUCCGGAGCA”, for which the “apparent Kd” value is 38.4 nM in data set [1] (setting [5]) and 29.5 nM in data set [1] (setting [6]).

Take “CGGAGUAUGACGGCCGCCACUUGCCGGGCGCAGCUGGCUGCUUGACAUGAGGAUCACCCAUGUCCAAGGACCGGGUCAUUCCUCG”: the “apparent Kd” value is 121 nM in data set [1] (designed as: ON switch for tryptophan, no ligand) and 83.9 nM in data set [1] (ligand present: tryptophan, designed as: ON switch for tryptophan).

As to “GUUCUGCAUAAGGAUAUAUGAGCACACGCAGACAUAGAAGGUAUGACAUGAGGAUCACCCAUGUCCUCUCGAGA”, the results for the “apparent Kd” value in data set [1] (setting [5]) and in data set [1] (setting [6]) were 8.5 nM and 8.65 nM, respectively.

Take “UGAUUACAUGAGGAUCACCCAUGUGACUACGCCUCAGGAUAUGAUGACAAAUUCUAGAAGUCAGAAGGGAGUUUGU”: the “apparent Kd” value in data set [1] (setting [3]) turned out to be 29.1 nM; in data set [1] (setting [4]), 21.3 nM.

With “AGUGUCAUCCAGAAGGCCUCAUGACAUGAGGAUCACCCAUGUUAUCAUGGGAGGAUAUGGAUGAUACAGCUACGUUUCGUAGCA”, the “apparent Kd” value in data set [2] (setting [3]) came to 90.5 nM; in data set [2] (setting [4]), 25.4 nM.

On to “AAUAGGCUCGCGCAGGAUAUGGAUCAUUCCACAUGAGGAUCACCCAUGUUAAGGAGCCUUUGCAUCCAGAAGGGUGUUGGUCUUU”, for which the “apparent Kd” value worked out at 97.2 nM in data set [2] (setting [3]) and 17.9 nM in data set [2] (setting [4]).

In the case of “UGCCGUUGAGGAUAUACAUUGAAUAAGAUUCAUGUAAAACUACAUGAGGAUCACCCAUGUAGAAGGCAAUGGCU”, the entries for the “apparent Kd” value in data set [2] (setting [5]) and in data set [2] (setting [6]) were 18.3 nM and 29.6 nM, respectively.

As for “UCUUAUUGCAAGGAUAUGCUAUUUAUUUUUUUUGCAGAAGGUGCAACAUGAGGAUCACCCAUGUUUCCGGGCAU”, the “apparent Kd” value in data set [2] (setting [5]) came out at 19.2 nM; in data set [2] (setting [6]), 42.7 nM.

With “GCCAGCGCAUGAGGAUAUGCUCCCGUUUCGGGAGCAGAAGGCAUGUCAUAAGACAUGAGGAUCACCCAUGUAGUUAACAUGGCA”, the “apparent Kd” value is 311 nM in data set [2] (setting [3]) and 23 nM in data set [2] (setting [4]).

As to “GUAGCUAUCGGAGGAUAUUCAUACCGGAAACGGACAUGAGGAUCACCCAUGUGCCGAAAGGCUUGGGAGAAGGCCGAUAGCUAC”, the “apparent Kd” value in data set [2] (setting [3]) came out at 297 nM; in data set [2] (setting [4]), 18.5 nM.

Take “AGUAACAGAGGAUAUACUGUUUUAUGUGUUUGUUAUUUUGAACAUGAGGAUCACCCAUGUAGAAGGCUGAAUAA”: the “apparent Kd” value in data set [2] (setting [5]) was 22.2 nM; in data set [2] (setting [6]) it was 21.3 nM.

Regarding “UCCUUGUCCUGAGGAUAUCCGUGGUUCCCGAAAGGAGAAGGCAGGACAUGAGGAUCACCCAUGUACCCAGAUAUCGUACAGAGA”, the “apparent Kd” value in data set [2] (setting [5]) came out at 50.4 nM; in data set [2] (setting [6]), 360 nM.

On to “UGCGAUGCAGUUGGCCCUGGGCGAGAGGAUAUGGGCAGCGGGACAUGAGGAUCACCCAUGUUCUCUCAGAAGGCUCGAGCAGGC”, for which the “apparent Kd” value in data set [2] (setting [3]) came out at 256 nM; in data set [2] (setting [4]), 91.6 nM.

With “GUACUGUAGUGAGGAUAUACGAGAUCGAUAGAUCGGCGAUCCAAUAAUACAUGAGGAUCACCCAUGUAGAAGGCACUUCAGUAC”, the “apparent Kd” value in data set [2] (setting [5]) worked out at 7.07 nM; in data set [2] (setting [6]), 99 nM.

The values are drawn from the EternaBench riboswitch data.
